Consider two compounds from ChEMBL document CHEMBL1124451, “[(1H-imidazol-1-yl)methyl]- and [(3-pyridinyl)methyl]pyrroles as thromboxane synthetase inhibitors” (J Med Chem, 1989).

For orientation: IC50 means the concentration that gives 50% inhibition. A word on the inhibition in vivo: it is the percentage by which the read-out fell short of the control.

Test [1] relates to Mus musculus. In words: Activity at 10 mg/kg […] against mortality in a pulmonary thromboembolism model in mice (10 animals) at -18h following oral administration. The class given is functional. In outline: (§1)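 Male Swiss-Webster mice (22-26 g), 10 per group (one group of 9); test material given po in 0.2 mL CMC at -1, -3, -5 or -18 h before challenge. At hour 0, collagen extract plus epinephrine hydrochloride given iv via tail vein in 0.9% saline. The collagen amount was titrated per lot to 90-100% mortality in vehicle controls. Readout: % surviving at 24 h.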

In test [2] the test system is Mus musculus. In words: Activity at 25 mg/kg given intravenously against mortality in a pulmonary thromboembolism model in mice (9 animals) at -3h. Type of test: functional. The conditions noted are these: route intravenous. The gist of the method:
(§2)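 Male Swiss-Webster mice (22-26 g); test material given iv in 0.2 mL CMC before challenge (mostly at -3 h, one group at -1 h). At hour 0, collagen extract plus epinephrine hydrochloride given iv in 0.2 mL 0.9% saline via tail vein. The collagen amount was set per lot as the minimum giving 90-100% mortality in CMC-vehicle controls. Readout: % surviving at 24 h.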

Test [3] has as its system Mus musculus. Nature of the test: Activity at 10 mg/kg given intravenously against mortality in a pulmonary thromboembolism model in mice (10 animals) at -1h. Type of test: functional. The conditions noted are these: route intravenous. The gist of the method: as §2
The test system of test [4] is Mus musculus. Nature of the test: Activity at 10 mg/kg […] against mortality in a pulmonary thromboembolism model in mice (10 animals) at -7h following oral administration. Type of test: functional.
In test [5] the test system is Mus musculus. In words: Activity at 10 mg/kg […] against mortality in a pulmonary thromboembolism model in mice (10 animals) at -5h following oral administration. The class given is functional. The gist of the method: as §1
For a further test, the species on record is Homo sapiens. Nature of the test: In vitro inhibition of ADP-induced aggregation of human platelet rich plasma in the presence of pig aortal microsomes. Type of test: functional. The conditions noted are these: Aorta. The gist of the method: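 Human citrated blood (0.38% citrate final), PRP by centrifugation at 200g, room temperature. Drug added to 1.0 mL PRP, 2 min at 37 °C with stirring (500 rpm), then pig aortal microsomes 3 min; microsome amount set by the dazoxiben standard. Aggregation induced by 5 μM ADP (final), read turbidimetrically.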

Test [6] relates to Mus musculus. In words: Activity at 10 mg/kg […] against mortality in a pulmonary thromboembolism model in mice (10 animals) at -1h following oral administration. Type of test: functional. In outline: as §1
The test system of test [7] is Mus musculus. Nature of the test: Activity at 10 mg/kg […] against mortality in a pulmonary thromboembolism model in mice (10 animals) at -3h following oral administration. The class given is functional. In outline:
as §1

Test [8] deals with Mus musculus. In words: Effect of TXA2 Synthetase inhibition (topically) upon inflammation in arachidonic acid induced ear edema in mice. The class given is functional. The gist of the method: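 Arachidonic acid-induced ear edema in mice; test material applied topically at 2 mg/mouse.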
Test [9] concerns Rattus norvegicus. In words: Percent inhibition of thromboxane from control in urine of rats with 5/6 nephrectomy at 205 mg/kg per day. The class given is functional. In outline:
(§3)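 Male Munich Wistar rats, 200-270 g, 5/6 renal ablation (right nephrectomy plus ligation of arterial branches to two-thirds of left kidney) under 50 mg/kg brevital ip. Drug given in drinking water from 1 week post-surgery: 500 mg/L (68 mg/kg/day), 1500 mg/L (205 mg/kg/day), or 3000 mg/L (410 mg/kg/day) after 9 weeks. TXB2 measured by radioimmunoassay in urine (8-11 weeks) and serum (10-13 weeks); controls received water.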

For test [10], the system named is Rattus norvegicus. Nature of the test: Percent inhibition of thromboxane from control in serum of rats with 5/6 nephrectomy at 410 mg/kg per day. Type of test: functional. In outline: as §3
For test [11], the system named is Rattus norvegicus. In words: Percent inhibition of thromboxane from control in urine of rats with 5/6 nephrectomy at 68 mg/kg per day. Type of test: functional. In outline:
as §3

Test [12] deals with Mus musculus. Nature of the test: Activity at 10 mg/kg given perorally against mortality in a pulmonary thromboembolism model in mice (10 animals) at -5h following oral administration. Type of test: functional. In outline: as §1
For test [13], the species on record is Mus musculus. In words: Effect of TXA2 Synthetase inhibition (perorally) upon inflammation in phenoylquinone-induced writhing in mice. Type of test: functional. (In general: Writhing tests count abdominal constrictions after an irritant is injected.)
Test [14] deals with Rattus norvegicus. Nature of the test: Concentration of thromboxane in urine of rats with 5/6 nephrectomy; when treated with compound at 68 mg/kg per day (n=4). The class given is functional, organism-based. In outline:
as §3

In test [15] the test system is Rattus norvegicus. In words: Concentration of thromboxane in serum of rats with 5/6 nephrectomy; when treated with compound at 205 mg/kg per day (n=4). The class given is functional, organism-based. The gist of the method: as §3
The species named for test [16] is Rattus norvegicus. In words: Effect of TXA2 Synthetase inhibition (perorally) upon inflammation in rat adjuvant-induced arthritis model. Type of test: functional.
Test [17] relates to Mus musculus. In words: Activity at 6.25 mg/kg given intravenously against mortality in a pulmonary thromboembolism model in mice (10 animals) at 3 hr. To be noted: route intravenous. Type of test: functional. In outline:
as §2

For test [18], the system named is Rattus norvegicus. In words: Concentration of thromboxane in urine of rats with 5/6 nephrectomy; when treated with compound at 410 mg/kg per day (n=4). The class given is functional, organism-based. In outline: as §3
The subject of test [19] is Mus musculus. In words: Effect of TXA2 Synthetase inhibition (topically) upon inflammation in 12-O-tetradecanoylphorbol acetate induced ear edema in mice. Type of test: functional.
In test [20] the test system is Mus musculus. In words: Activity at 10 mg/kg given perorally against mortality in a pulmonary thromboembolism model in mice (10 animals) at -18h following oral administration. Type of test: functional. The gist of the method: as §1
For test [21], the system named is Mus musculus. Nature of the test: Activity at 10 mg/kg given perorally against mortality in a pulmonary thromboembolism model in mice (10 animals) at -1h following oral administration. The class given is functional. In outline:
as §1

The subject of test [22] is Mus musculus. Nature of the test: Activity at 10 mg/kg given perorally against mortality in a pulmonary thromboembolism model in mice (10 animals) at -3h following oral administration. Type of test: functional. In outline: as §1
Test [23] deals with Mus musculus. Nature of the test: Effect of TXA2 Synthetase inhibition (perorally) upon inflammation in oxazolone induced delayed hypersensitivity ear edema in mice. Type of test: functional. In outline: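 Oxazolone-induced delayed hypersensitivity ear edema in mice; test material dosed orally at 25 mg/kg.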
Test [24] deals with Rattus norvegicus. In words: Percent inhibition of thromboxane from control in urine of rats with 5/6 nephrectomy at 410 mg/kg per day. Type of test: functional. In outline:
as §3

Test [25] has as its system Mus musculus. Nature of the test: Activity at 25 mg/kg given intravenously against mortality in a pulmonary thromboembolism model in mice (10 animals) at 3 hr. The class given is functional. To be noted: route intravenous. In outline:
as §2

Test [26] relates to Rattus norvegicus. In words: Percent inhibition of thromboxane from control in serum of rats with 5/6 nephrectomy at 205 mg/kg per day. Type of test: functional. In outline:
as §3

The test system of test [27] is Rattus norvegicus. Nature of the test: Total glomeruli with lesions was determined […], in kidneys of rats after dosing with compound at 205 mg/kg per day. The class given is functional, Kidney. In outline:
(§4)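 5/6 renal ablated male Munich Wistar rats received drug in drinking water: 205 mg/kg/day, or 68 mg/kg/day for 9 weeks then 410 mg/kg/day for 4 weeks; controls received water. Kidneys perfused with fixative at end of week 10 (205 group) or week 13. Glomeruli with lesions counted (mesangial proliferation, tubular hyaline casts, cortical interstitial inflammation, hydronephrosis); mean ± SEM.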

Test [28] deals with Rattus norvegicus. Nature of the test: Effect of TXA2 Synthetase inhibition (perorally) upon inflammation in carrageenan induced rat paw edema in rats.
Test [29] deals with Rattus norvegicus. Nature of the test: Concentration of thromboxane in serum of rats with 5/6 nephrectomy; when treated with compound at 410 mg/kg per day (n=4). The class given is functional, organism-based. In outline: as §3
In test [30] the test system is Mus musculus. Nature of the test: Activity at 10 mg/kg given perorally against mortality in a pulmonary thromboembolism model in mice (10 animals) at 1 hr. Type of test: functional. To be noted: route oral. In outline: as §1
The subject of test [31] is Rattus norvegicus. Nature of the test: Total glomeruli with lesions was determined […], in kidneys of rats after dosing at 68 mg/kg per day for 9 weeks following by dosing with 410 mg/kg/day for 4 weeks. Type of test: functional, Kidney. The gist of the method:
as §4

Test [32] has as its system Mus musculus. In words: Activity at 12.5 mg/kg given intravenously against mortality in a pulmonary thromboembolism model in mice (10 animals) at 3 hr. To be noted: route intravenous. Type of test: functional. In outline:
as §2

The subject of test [33] is Rattus norvegicus. In words: Concentration of thromboxane in urine of rats with 5/6 nephrectomy; when treated with compound at 205 mg/kg per day (n=5). Type of test: functional, organism-based. The gist of the method:
as §3

Test [34] addresses T1, Thromboxane-A synthase (Homo sapiens) (UniProt P24557).
T1 sequence (whole entry): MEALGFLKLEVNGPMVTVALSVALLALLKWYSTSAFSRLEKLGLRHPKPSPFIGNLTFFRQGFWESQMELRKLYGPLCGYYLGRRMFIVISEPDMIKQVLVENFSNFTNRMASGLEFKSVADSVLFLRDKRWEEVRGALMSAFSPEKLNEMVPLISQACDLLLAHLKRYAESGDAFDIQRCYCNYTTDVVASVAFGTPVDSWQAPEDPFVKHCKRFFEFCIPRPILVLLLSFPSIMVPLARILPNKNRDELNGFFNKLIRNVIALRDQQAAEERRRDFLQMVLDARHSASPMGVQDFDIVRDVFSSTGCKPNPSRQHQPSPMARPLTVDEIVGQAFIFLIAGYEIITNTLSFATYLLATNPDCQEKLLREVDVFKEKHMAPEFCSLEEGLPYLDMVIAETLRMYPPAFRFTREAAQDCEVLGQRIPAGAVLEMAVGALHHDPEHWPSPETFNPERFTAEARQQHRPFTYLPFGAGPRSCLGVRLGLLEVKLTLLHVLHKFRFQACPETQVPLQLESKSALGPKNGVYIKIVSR
In words: Relative potency of thromboxane A2 synthetase as reduced ADP-induced aggregation of human platelet rich plasma compared to dazoxiben. Type of test: functional, cell-free.

Turning to `O=C(O)c1ccc(OCCn2ccnc2)cc1` [DAZOXIBEN], the survival at 10 mg/kg in the test on Mus musculus [1] stood at 10%; in the test with Mus musculus [3] it was 30%; in the test with Mus musculus [4] it was 20%; in the test with Mus musculus [5], 20%; with Mus musculus [6], 50%; in the test on Mus musculus [7], 40%. The same compound gave a survival at 25 mg/kg in the test with Mus musculus [2] of 67%. In the test listed under Homo sapiens, the IC50 was found to be 2280 nM.

As to `C/C(=C/c1ccc(Cn2ccnc2)n1C)C(=O)O`, the Dose in the test on Mus musculus [8] is 2 mg mouse-1; in the test filed under Mus musculus [13] it was 3 mg mouse-1; in the test filed under Rattus norvegicus [16], 4.25 mg rat-1; in the test on Mus musculus [19], 0.5 mg mouse-1; in the test with Mus musculus [23], 25 mg/kg; in the test with Rattus norvegicus [28] it was 10 mg rat-1. Besides, the results for the inhibition in vivo at 205 mg/kg/day in the test with Rattus norvegicus [9] and in the test on Rattus norvegicus [26] were 77.4% and 98%, respectively. In addition, the inhibition in vivo at 410 mg/kg/day in the test with Rattus norvegicus [10] is 92.8%; in the test with Rattus norvegicus [24] it was 70.4%. In the test with Rattus norvegicus [11], this compound displayed an inhibition in vivo at 68 mg/kg/day of 78.9%. In addition, the survival at 10 mg/kg in the test with Mus musculus [12] was 30%; in the test with Mus musculus [20], 10%; in the test with Mus musculus [21] it was 40%; in the test on Mus musculus [22], 40%; with Mus musculus [30] it was 50%. The Concentration with Rattus norvegicus [14] worked out at 42 ng/day; with Rattus norvegicus [15], 10 ng/day; in the test with Rattus norvegicus [18] it was 59 ng/day; in the test on Rattus norvegicus [29], 36 ng/day; with Rattus norvegicus [33], 45 ng/day. The survival at 6.25 mg/kg with Mus musculus [17] turned out to be 70%. The survival at 25 mg/kg in the test with Mus musculus [25] stood at 90%. The values for the Total glomeruli in the test on Rattus norvegicus [27] and with Rattus norvegicus [31] were 13 and 8, respectively. Also, the survival at 12.5 mg/kg in the test on Mus musculus [32] is 70%. The compound further gave a Relative potency in test [34] of 2.2.
